Screening results (PubChem)
697 NFkB inh: lowers PMA/ionomycin-induced NF-kB signal in 697 B cells | inhibition, % at 4 µM | 330,000 compounds, 0.33% hits | 697 B-cell NF-kB luciferase reporter, 16 h; in the data active = inhibition above about 35%
HSF1 activator: increases HSF-1 driven luciferase reporter signal | NIH3T3-HGL HSF-1 luciferase reporter, MG132, 8 h; 100% = twice DMSO control signal | activation, % at 9 µM | 300,000 compounds, 1.7% hits | AID 504408;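 active = mean replicate activation of at least 50% with a set share of replicates each reaching 50%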;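 also: 0% = median of the neutral control wells and 100% = twice that signal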
GPR7 antagonist: antagonists of human GPR7 (neuropeptides B/W receptor 1) | inhibition, % at 4.4 µM | P48145 | GPR7-expressing cells, fluorescence antagonist assay | 290,000 compounds, 1.1% hits | AID 1861; in the data active = inhibition above about 16%, passing the limit was not always enough;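 also: cells stimulated with the agonist NPW; 0% = agonist with vehicle and 100% = vehicle without agonist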
Target sequence (P48145 whole entry, looked up): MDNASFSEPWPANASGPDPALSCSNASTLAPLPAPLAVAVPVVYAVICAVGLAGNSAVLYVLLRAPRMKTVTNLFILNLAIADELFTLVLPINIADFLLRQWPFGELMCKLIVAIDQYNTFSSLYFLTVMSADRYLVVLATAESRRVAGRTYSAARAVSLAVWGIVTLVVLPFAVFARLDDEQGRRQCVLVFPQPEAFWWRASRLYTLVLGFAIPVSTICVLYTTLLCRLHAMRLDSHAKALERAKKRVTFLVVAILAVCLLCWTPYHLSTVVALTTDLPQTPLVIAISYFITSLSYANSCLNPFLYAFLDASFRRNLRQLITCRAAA
HSF1 inh: HSF1 inhibition | NIH3T3-HGL HSE-luciferase, MG132-induced, luminescence 8 h; stronger effect = lower value | activity change, negative = inhibition, % at 7.5 µM (by protocol) | 300,000 compounds, 0.77% hits | AID 2098;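 active = more than half of replicate wells show activity change below -50%, luminescence cut by over half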;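 also: luciferase reports HSF-1 transcriptional activity via heat shock element; 0% = median of DMSO wells and -100% = zero luminescence signal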
Jurkat NFkB inh: inhibitors of the PMA/ionomycin-induced NF-kB reporter in Jurkat cells; PMA/ionomycin-induced NF-kB luciferase reporter, luminescence; inhibition, % at 4 µM; 330,000 compounds, 0.53% hits; AID 435003; in the data active = inhibition above about 50%
T cruzi repl: blocks replication of Trypanosoma cruzi; T. cruzi beta-gal in NIH3T3, luminescence, 90 h; inhibition, % (no concentration beside the values); 300,000 compounds, 1.4% hits; AID 1885;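 active = mean inhibition across valid replicates above about 55%, limit read from the data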;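 also: signal also drops with host cell toxicity which is not excluded here; 0% = plate median of DMSO wells and 100% = zero luminescence signal; higher percent means less beta-gal luminescence so fewer parasites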
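System: Mouse NIH/3T3 fibroblasts infected with β-gal-expressing T. cruzi Tulahuen C4 | Quantity: NIH/3T3 cells, 5,000 per well | Reagent: 5000 reporter trypomastigotes per well | Dosing: Compound pinned at 50 nL/well, DMSO | Schedule: 3 h host attachment, then at least 90 h co-culture | Detection: GalScreen luminescence, 60 min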
GPR7 antag conf: human GPR7 antagonism, confirmation assay; inhibition, % at 4.4 µM; shares compounds with GPR7 antagonist; 2,400 compounds, 52% hits; GPR7-expressing cells, calcium fluorescence antagonist mode; in the data active = inhibition above about 24%;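 also: stimulated with the GPR7 agonist NPW; 0% = agonist plus vehicle and 100% = vehicle alone without agonist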
MCHR1 antag: MCHR1 (human) antagonism in GPR7 counter-screen | inhibition, % at 4.4 µM | MCHR1-expressing cells, fluorescence antagonist assay | shares compounds with GPR7 antagonist | 2,400 compounds, 62% hits; in the data active = inhibition above about 22%;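 also: 0% = vehicle with agonist and 100% = vehicle without agonist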
* hit, by the source's call; . = no result shown. An excerpt weighted towards active compounds, which were near 4.8% of everything screened.

SMILES	697 NFkB inh	HSF1 activator	GPR7 antagonist	HSF1 inh	Jurkat NFkB inh	T cruzi repl	GPR7 antag conf	MCHR1 antag
CCOCCCNCc1cc(Br)ccc1OCc1ccccc1	-20	18	38*	2	3	-4	36*	42*
CC(c1ccccc1C(O)(c1ccccc1)c1ccccc1)N(C)C (stereo not drawn)	-1	-12	68*	-5	-3	-1	92*	96*
COc1ccc2c(CC(=O)N[C@@H](Cc3ccccc3)C(=O)O)cc(=O)oc2c1C	-8	-8	4	-3	-26	4	.	.
O=C(Nc1ccccc1)Nc1ccc2nnsc2c1	-61	48	33*	30	-51	6	28*	62*
Cc1ccc(C(OCC(O)CNCc2ccc(F)cc2)c2ccccc2)cc1 (stereo not drawn)	-4	9	41*	-1	-6	-13	30*	65*
COc1ccccc1NCC(=O)NC(=O)NC1CCCCC1	-2	.	.	.	-1	.	.	.
COc1ccc2cc(/C=N/NC(=O)CN(c3ccccc3)S(=O)(=O)c3ccccc3)c(Cl)nc2c1	0	8	-1	2	9	17	.	.
COc1ccc(OCc2nnc(SCC(=O)N3CCCC3)o2)cc1	-6	-11	24*	-1	-17	29	-1	7
COc1ccc(S(=O)(=O)N(CC(=O)Nc2ccc(S(=O)(=O)N3CCOCC3)cc2)Cc2ccc(F)cc2)cc1	-8	-5	24*	2	13	22	28*	21
COc1ccc(NS(=O)(=O)c2ccc(OC)c(N(C)S(=O)(=O)c3ccc(Cl)cc3)c2)cc1	-48	0	27*	0	13	6	29*	52*
CCCC(CCC)c1nc2ccncc2[nH]1	5	-27	-12	-1	3	-5	.	.
O=C(Oc1c(-c2ccccc2)oc2ccccc2c1=O)c1ccccc1	-7	9	-22	2	-26	21	.	.
Cc1ccc(/C(N)=N/OC(=O)c2cccc(Cn3cc(C(F)(F)F)ccc3=O)c2)cc1	-9	7	21*	8	4	17	-7	23*
CSc1cccc(NC(=O)CN(C2CCCCC2)S(C)(=O)=O)c1	-17	-2	28*	3	-4	8	9	15
COCCN(C(=O)COC(=O)/C=C/c1cccc(OC)c1)c1c(N)n(CC(C)C)c(=O)[nH]c1=O	1	.	.	.	6	.	.	.
O=C(Nc1nc2ccccc2[nH]1)c1cccc([N+](=O)[O-])c1	-101	45	-11	38	-73	-30	.	.
COc1ccc(NS(=O)(=O)c2cc(OCC(N)=O)c(C)cc2Cl)cc1	5	8	-3	-4	10	-6	.	.
CCN(CC)c1ccc(N=Cc2ccc([N+](=O)[O-])o2)cc1	-142	-15	-4	-24	25	49	.	.
O=c1[nH]c(C2CCN(S(=O)(=O)c3ccc(S(=O)(=O)NC4CC4)cc3)CC2)nc2c1nnn2Cc1cccc(F)c1	4	12	2	3	16	2	.	.
COc1ccc(N(CC(=O)NCc2ccc(Cl)cc2)S(=O)(=O)c2ccccc2[N+](=O)[O-])c(OC)c1	0	17	37*	2	-12	36	34*	38*
Cc1cccc(C(=O)OCC(=O)N2CCCCCC2)c1	10	.	.	.	-20	.	.	.
CN(c1ccc(C(=O)NC2CCCC2)cc1)S(=O)(=O)c1ccc(Cl)cc1	-16	19	33*	-5	-4	3	24	16
O=C(c1cnccn1)N1CCc2c([nH]c3ccccc23)C1c1cccc(Cl)c1 (stereo not drawn)	10	3	3	1	9	45	.	.
CC(C)CCC1(CCNC(C)c2cccs2)CCOC(C)(C)C1 (stereo not drawn)	-8	8	23*	2	-27	8	16	5
CCCn1c(N/N=C(C)\C=C\c2ccccc2)nc2c1c(=O)[nH]c(=O)n2C	13	1	-8	-5	-8	14	.	.
SMILES	697 NFkB inh	HSF1 activator	GPR7 antagonist	HSF1 inh	Jurkat NFkB inh	T cruzi repl	GPR7 antag conf	MCHR1 antag
C=CCS(=O)(=O)N1CCCC(Cc2ccccc2C)(C(=O)OCC)C1 (stereo not drawn)	-19	0	31*	-3	-6	1	3	-1
COc1cc(/C=N/NC(=O)CSCc2ccc([N+](=O)[O-])cc2)cc(OC)c1OC	3	-6	22*	4	-13	-4	26*	23*
CCC(C)(C)NC(=O)CN(C(=O)C(=O)Nc1ccc2c(c1)OCCO2)N1CCOCC1	-12	3	-7	-6	-26	-6	.	.
O=C(COc1ccccc1)Nc1cccc(-c2nnc(-c3ccccc3)o2)c1	-95	36	.	19	-14	-12	.	.
COc1ccc2[nH]c(=O)c(CN(Cc3nnnn3Cc3ccco3)C3CCCCC3)cc2c1	-6	24	-11	15	8	7	.	.
Cc1cc(C=O)c(C)n1-c1ccc(Oc2ccc([N+](=O)[O-])cn2)cc1	28	4	27*	-6	16	0	36*	53*
S=C(NCCN(C1CCCCC1)C1CCCC1)Nc1cccc(Cl)c1	4	27	55*	1	25	32	60*	69*
CC1CCc2onc(C(=O)O)c2C1 (stereo not drawn)	16	-22	24*	-11	-19	1	9	-4
O=C(CC(=O)c1ccccc1)Nc1ccccc1C(F)(F)F	4	2	-8	-1	5	-7	.	.
Cc1cccc(N2CCN(CC(=O)Nc3ccc(S(=O)(=O)N4CCOCC4)cc3)CC2)c1C	-61	8	33*	12	27	20	3	35*
Cc1ccc(-n2nnnc2SCC(=O)Nc2ccc3c(c2)OCCO3)cc1C	3	.	21*	.	-1	-7	9	5
O=C1CCCC(O)=C1C=NCc1ccccc1	8	-2	1	-2	-7	-14	.	.
CCOC(=O)[C@@H]1[C@H]2COc3ccc(Br)cc3[C@@H]2N2C(=O)N(c3ccc(C)cc3)C(=O)[C@@]12C	4	.	.	.	2	.	.	.
CC1(c2ccc(OC(F)F)cc2)NC(=O)N(CC(=O)Nc2cccc(F)c2)C1=O (stereo not drawn)	4	-16	94*	-4	3	0	93*	92*
